Measurements pooled from the literature.
Lines come from different studies, so protocols differ. pIC50: −log10 of the molar value.
Read-out: cell growth or viability

SMILES | cell line | technique | time | quantity | result
COC(=O)c1c(C)ncn1CC(c1c[nH]c2cc(Br)ccc12)c1c[nH]c2cc(Br)ccc12 | DH82 | MTS | 24 h | CC50 | > 20 µM
CC[C@H](C)C(=O)O[C@H]1C[C@H](O)C=C2C=C[C@H](C)[C@H](CC[C@@H](O)C[C@@H](O)CC(=O)O)[C@H]21 | HCT-116 | SRB | 72 h | pIC50 | 5.45
COc1cc2c(OC)nc3c4cc5c(cc4cc(OC(C)=O)c3c2cc1OC)OCO5 | HCT-116 | MTT | – | GI50 | 1.3 µM
CC(=O)OC1c2c(ccc3ccc(=O)oc23)OC(C)(C)C1OC(=O)C(C)(O)C(C)O (centres unmarked) | HCT-116 | WST-1 | – | pIC50 | 4.79
COc1cc2c(OC)nc3c4cc5c(cc4cc(OCCN4CCC(N6CCCCC6)CC4)c3c2cc1OC)OCO5 | HCT-116 | MTT | – | GI50 | 11 µM
COc1ccc(S(=O)(=O)ON=C2C=C(C)C(=O)C(C)=C2)cc1 | HCT-116 | – | – | CC50 | 7.4 µM
COC(=O)[C@]1(O)C[C@@H](O)[C@@H](O)[C@H](OC(=O)/C=C/c2ccc(O)c(O)c2)C1 | HCT-116 | WST-1 | – | pIC50 | 4.51
CCc1ncn(CC(c2c[nH]c3ccc(C)cc23)c2c[nH]c3ccc(C)cc23)c1C(=O)OC | DH82 | MTS | 24 h | CC50 | > 20 µM
C/C=C(/C)C(=O)O[C@@H]1[C@H](OC(C)=O)c2c(ccc3ccc(=O)oc23)OC1(C)C | HCT-116 | WST-1 | – | pIC50 | 4.25
CCOC(=O)c1c(C)ncn1CC(c1cn(C)c2ccc([N+](=O)[O-])cc12)c1cn(C)c2ccc([N+](=O)[O-])cc12 | DH82 | MTS | 24 h | CC50 | > 20 µM
O=c1[nH]cc(F)c(=O)[nH]1 | AGS | crystal violet | 72 h | CC50 | 769 µM
